# From PubChem
# A selection: hits, their analogues and other compounds. The true share with any hit is near 3.7%.
# KCNQ1 act: potentiators or activators of human KCNQ1 potassium channel; P51787; CHO-K1 KCNQ1, thallium flux FluxOR fluorescence; stronger effect = higher value; B-score at 10 µM; 310,000 compounds, 0.35% hits;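 active = fluorescence ratio B-score, a plate-corrected score, at least three library SD, with initial intensity B-score within 5 SD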
#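 Material: CHO-K1 cells stably expressing KCNQ1. Medium: assay buffer for compound exposure, DMSO matched across wells. Reagent: K+/Tl+ depolarizing stimulus. Compound dosing: single-concentration screen. Times: 37 °C overnight plating, 90-min dark dye load, 20-min compound pretreatment. Technique: FluxOR Tl+ flux fluorescence.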
# Kir21 inh: blocks the mouse Kir2.1 inward-rectifier potassium channel; HEK293-Kir2.1, FluxOR thallium flux fluorescence; stronger effect = lower value; B-score at 10 µM; 310,000 compounds, 0.85% hits; AID 1672;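 active = fluorescence ratio B-score at or below minus 3 SD of library scores, with starting-brightness B-score within 2 SD, cut at about -4.2 in these data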;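 also: channel flux triggered by added potassium and thallium sulfate stimulus; B-score of peak minus minimum fluorescence over baseline after thallium stimulus; more negative B-score means stronger Kir2.1 block with less thallium influx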
# KCNQ1 inh: human KCNQ1 channel inhibition | P51787 | CHO-K1 KCNQ1, FluxOR thallium flux fluorescence; stronger effect = higher value | B-score at 10 µM | 310,000 compounds, 1.3% hits;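 active = compounds whose thallium flux B-score, printed positive for inhibition, exceeds three library SD while starting fluorescence stays within three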;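 also: channel opened by potassium depolarization with thallium stimulus after 20 min compound exposure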
# KCNK9 block: inhibitors of human KCNK9 two-pore domain potassium channel; 310,000 compounds, 1.2% hits; HEK293 KCNK9, FluxOR thallium flux fluorescence; stronger effect = lower value; Q9NPC2; B-score at 10 µM;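 active = ratio B-score over 3 SD below the library mean, with starting fluorescence within 5 SD of its mean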;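 also: negative B-score means less thallium flux so channel inhibition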
# KCNK3 block: human KCNK3 channel inhibition, primary screen. O14649. CHO-KCNK3 thallium flux, FluxOR fluorescence; stronger effect = lower value. B-score at 10 µM. 340,000 compounds, 0.84% hits;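 active = B-score under library mean minus 4 SD, starting fluorescence ratio at most library mean plus 5 SD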;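 also: more negative B-score means stronger inhibition of thallium flux through KCNK3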
# Target sequence (O14649 whole entry, looked up): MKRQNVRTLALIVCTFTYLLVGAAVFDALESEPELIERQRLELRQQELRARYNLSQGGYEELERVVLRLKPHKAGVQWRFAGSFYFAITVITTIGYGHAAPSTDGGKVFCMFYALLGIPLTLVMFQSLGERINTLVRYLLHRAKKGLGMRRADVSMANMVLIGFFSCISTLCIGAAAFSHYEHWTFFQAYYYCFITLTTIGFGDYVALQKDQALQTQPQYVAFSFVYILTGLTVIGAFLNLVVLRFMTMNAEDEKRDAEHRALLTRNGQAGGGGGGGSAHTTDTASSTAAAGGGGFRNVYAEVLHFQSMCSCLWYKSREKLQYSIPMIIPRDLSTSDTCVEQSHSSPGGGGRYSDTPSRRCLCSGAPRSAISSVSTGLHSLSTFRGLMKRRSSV
# hERG protect: shields human hERG channel from block by proarrhythmic agents. Q12809. CHO-hERG, FluxOR thallium flux, dofetilide IC70 present. activation (rescue from dofetilide block), less the hit threshold, % at 10 µM. 310,000 compounds, 0.51% hits;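 active = activation above the mean of controls blocked by dofetilide plus 5 SD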;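 also: thallium influx through hERG after potassium depolarization seen as dye fluorescence rise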
# Numbers without * were called inactive; i = inactive; . = no result shown.
SMILES,KCNQ1 act,Kir21 inh,KCNQ1 inh,KCNK9 block,KCNK3 block,hERG protect
COc1ccc(-c2noc(CCC(=O)NCCCN3CCC(Cc4ccccc4)CC3)n2)cc1,i,-4.6*,i,i,i,-10
COC(=O)c1ccccc1NC(=O)Cn1cnc2ccc(S(=O)(=O)N3CCC(C)CC3)cc2c1=O,i,1.4,i,i,i,-1
CCCN1CCN(CCCNC(=O)c2cc3c(s2)-c2c(C)cccc2OC3)CC1,i,-0.85,i,i,i,-19
O=C(CSc1nnc(CNC(=O)c2cccc(C(F)(F)F)c2)o1)NC1CCCCC1,i,0.45,i,i,i,-10
COc1ccc2nc(/N=C/c3c(C)[nH]n(-c4ccc(C)cc4C)c3=O)sc2c1,28*,-0.41,i,i,i,56*
COc1ccc(/C=C2\SC(c3ccc(C)cc3)=NC2=O)cc1OC,i,0.19,i,i,i,9.7*
COc1cc(/C=C2\C(=N)N3N=C(S(=O)(=O)CC(C)C)SC3=NC2=O)ccc1OC(=O)c1ccco1,i,-6*,i,i,.,-15
O=C(NCc1ccc(Cl)cc1)c1n[nH]c([N+](=O)[O-])c1Cl,i,0.29,6*,i,i,-11
CCN(CC)CCN1C(=O)/C(=C\c2ccc(Cl)c([N+](=O)[O-])c2)SC1=Nc1ccc(OC)cc1,i,1.4,i,i,i,-19
CC1=C(C(=O)Nc2ccccc2)C(c2ccco2)C(C#N)=C(SCC(=O)OC(C)C)N1 (centres undefined),i,0.39,i,i,-9.8*,-25
Cc1cc(C(=O)NNC(=O)c2ccc(Cl)cc2Cl)c(C)o1,i,0.38,i,i,i,-7
O=C(c1ccc(Cl)s1)N1CCCC(N2CCN(c3ccc(F)cc3)CC2)C1 (centres undefined),i,-0.06,i,i,i,-10
CN(Cc1ccccc1)CC(O)COc1ccc(CNCc2ccc(Cl)s2)cc1 (centres undefined),i,-12*,i,i,i,-5
CC[C@@H](NS(=O)(=O)c1ccc(C)cc1)C(=O)Oc1ccc2c3c(c(=O)oc2c1)CCC3,i,0.01,i,i,i,-8
Cc1ccc(S(=O)(=O)NCC(=O)OCC(=O)N(CCC#N)c2ccccc2)cc1,.,.,.,.,i,.
O=C(COc1ccc2ccccc2c1)NNC(=O)C(=O)Nc1ccccc1,35*,0.24,i,i,i,45*
Cc1ccc(CSCC(=O)NCc2cccs2)cc1,i,0.02,i,i,i,-8
CCCCNC(=O)c1ccc(S(=O)(=O)c2ccc(Cl)cc2)c(NC(C)=O)c1,i,1.7,i,i,i,2
Cc1nc2ccccc2c2oc(C(=O)NCC3COc4ccccc4O3)cc12 (centres undefined),i,-0.97,i,i,-10*,-17
COc1ccc(-c2c(C#N)c(SCc3c(C)noc3C)nc3c2C(=O)CC(C)(C)C3)cc1,i,-0.45,i,i,i,-6
O=C1c2ccccc2NC(c2cccc([N+](=O)[O-])c2)N1CCc1ccccc1 (centres undefined),i,0.39,i,-6.6*,i,-9
CCCCCCCCN1[C@@H](CC(C)=O)c2cc(C(F)(F)F)ccc2S1(=O)=O,56*,1.9,i,i,i,-14
Cn1c(=O)cc(SCC(=O)NCCC2=CCCCC2)c2ccccc21,i,-5.5*,i,i,i,-1
COC(=O)c1cc(=O)n(Cc2ccc(F)cc2)c(=Nc2ccccc2)s1,i,-0.49,6*,i,i,-8
COCCCNC(=O)CCc1c(C)nc2c(c(C)nn2-c2ccc(C)cc2)c1C,i,-2,i,i,i,-4
SMILES,KCNQ1 act,Kir21 inh,KCNQ1 inh,KCNK9 block,KCNK3 block,hERG protect
Cc1cc(C)c(OCCCNCc2ccccc2)c(Br)c1,i,-16*,i,i,i,-14
COc1ccc([C@H]2CC(=O)C=C(c3ccc(C(=O)O)cc3)C2)cc1OC,.,.,.,.,i,.
Cc1nc(SCC(=O)c2ccccc2)c(C#N)c(-c2ccco2)c1C(=O)NCc1ccco1,i,0.21,6*,i,i,-14
CCOc1ccc(-n2cc(-c3ccccc3)c3c(N4CCOCC4)ncnc32)cc1,i,0.27,i,i,i,-14
O=C(CSc1nc(C(F)(F)F)cc(=O)[nH]1)N1CCC(Cc2ccccc2)CC1,i,-0.01,6*,i,i,-19
C=C/C(C)=C/CC1C(=C)CCC2C(C)(C(=O)O)CCCC12C (centres undefined),i,2.4,i,i,i,-9
CCOC(=O)C1=C(C)N=C2SCCC(=O)N2C1c1cc(Br)ccc1OC (centres undefined),i,-1.6,i,i,i,-5
CN(CC(=O)Nc1ccccc1Br)C(=O)CN1CCN(Cc2ccc(Cl)cc2)CC1,.,.,.,.,i,.
O=C(Cc1ccc(Cl)cc1)Nc1ccc(Br)cn1,i,-1.3,i,i,i,-8
Cc1ccc(-c2nnc(CSc3nnc(COc4ccccc4)n3-c3ccc(C)cc3)o2)cc1,i,0.63,6*,i,i,-21
O=C(Nc1ccc([N+](=O)[O-])cn1)c1cc(-c2cccc(Cl)c2)nc2ccccc12,i,-0.13,i,-7.1*,i,-27
CCOc1ccccc1C=C1SC(=S)N(CC)C1=O,.,.,.,.,-9.7*,.
Cc1ccc(CN(c2ccc(C(=O)N3CCCC3)cc2)S(C)(=O)=O)cc1,i,-1,i,i,i,-6
COc1ccc(-c2ccc(/C=N/NC(=O)c3cccnc3)o2)c([N+](=O)[O-])c1,i,-2.3,i,i,i,16*
O=C1c2cccc3c(N4CCCCC4)ccc(c23)C(=O)N1c1ccccn1,i,-0.67,8*,-7.6*,i,-20
CCOc1ccc(-c2cc(C(=O)OC)nc3c2c(=O)n(C)c(=O)n3C)cc1,i,0.59,i,i,i,-10
COc1ccc(Br)cc1/C=C/C(=O)Nc1ccc2ccccc2c1,i,0.24,i,i,i,-10
CCC(C)NS(=O)(=O)c1cc2c3c(c1)CCC(=O)N3CCC2 (centres undefined),i,-0.63,i,i,i,-5
COCCN(CCOC)Cc1c(O)ccc2c1O/C(=C\c1ccco1)C2=O,i,-9.3,11*,i,i,-26
CS(=O)(=O)N1CCN(c2ccc(NC(=O)c3ccccc3)cc2)CC1,i,1.1,i,i,i,-1
COc1cc(/C=C2\SC(=O)N(c3ccccc3Cl)C2=O)cc([N+](=O)[O-])c1O,i,1.5,10*,i,i,-11
